Laboratory results as given in ChEMBL document CHEMBL5608238, “Discovery of Thiophene Derivatives as Potent, Orally Bioavailable, and Blood-Brain Barrier-Permeable Ebola Virus Entry Inhibitors” (J Med Chem, 2024).

Legend:
[1] = tested on: Ebolavirus; assay: Antiviral activity against EBOV infected in HeLa cells; type: functional, organism-based; conditions: Orthoebolavirus
[2] = tested on: Ebolavirus; assay: Antiviral activity against EBOV Kikwit infected in HeLa cells; type: functional, organism-based; conditions: Orthoebolavirus
[3] = tested on: Ebolavirus; assay: Antiviral activity against eGFP-EBOV infected in Vero E6 cells incubated for 48 hrs by spectrofluorometer assay; type: functional, organism-based; conditions: Orthoebolavirus, Vero C1008, 48 h
[4] = Selectivity index, ratio of CC50 for african green monkey Vero E6 cells to EC50 for wild type Zaire EBOV Mayinga 1976 infected in Vero E6 cells; type: toxicity, cell-based; conditions: read-out: Ratio CC50/EC50
[5] = Selectivity index, ratio of CC50 for african green monkey Vero E6 cells to EC50 for EBOV-GP pseudotyped virus infected in Vero E6 cells; type: toxicity, cell-based; conditions: read-out: Ratio CC50/EC50
[6] = AUClast in BALB/c mouse plasma at 50 mg/kg, po measured upto 24 hrs by LC-MS/MS analysis; type: ADME, organism-based; conditions: in vivo
How it was run: (§1)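 Male BALB/c mice (8–12 weeks, 20–35 g) were given a single dose of test compound solution, either 10 mg/kg i.p. or 50 mg/kg p.o., at 10 mL/kg. Blood and then brain were taken from three mice per time point up to 24 h postdose. Plasma and brain levels were measured by LC–MS/MS, and parameters came from noncompartmental analysis.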

[7] = Toxicity in C57BL/6 mouse assessed as mortality at 250 mg/kg, po measured after 4 days; type: organism-based; conditions: in vivo, 96 h, time 4 day
How it was run: (§2)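 Male and female C57BL/6 mice (3/sex/group) got a single oral gavage dose of 50, 100 or 250 mg/kg at 10 mL/kg, in 7.5% NMP, 7.5% Solutol HS-15, 25% PEG-400 and 60% RO water. Controls received vehicle. Clinical signs, body weight, percent weight gain and feed consumption were followed for 4 days, then survivors underwent euthanasia and gross pathology.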

[8] = Drug concentration in BALB/c mouse plasma at 10 mg/kg, ip measured upto 24 hrs by LC-MS/MS analysis; type: ADME, organism-based; how it was run: as §1
[9] = Toxicity in C57BL/6 mouse assessed as tolerability at 50 mg/kg, po measured after 4 days; type: organism-based; conditions: in vivo, 96 h, time 4 day; how it was run: as §2
[10] = Drug concentration in BALB/c mouse brain at 50 mg/kg, po measured upto 24 hrs by LC-MS/MS analysis; type: ADME, organism-based; conditions: read-out: Ct; how it was run: as §1
[11] = AUClast in BALB/c mouse brain at 50 mg/kg, po measured upto 24 hrs by LC-MS/MS analysis; type: ADME, organism-based; conditions: in vivo; how it was run: as §1
[12] = AUClast in BALB/c mouse brain at 10 mg/kg, ip measured upto 24 hrs by LC-MS/MS analysis; type: ADME, organism-based; conditions: in vivo; how it was run: as §1
[13] = Drug concentration in BALB/c mouse brain at 10 mg/kg, ip measured upto 24 hrs by LC-MS/MS analysis; type: ADME, organism-based; conditions: read-out: Ct; how it was run: as §1
[14] = Toxicity in C57BL/6 mouse assessed as decrease in feed consumption at 100 mg/kg, po measured after 4 days; type: organism-based; conditions: in vivo, 96 h, time 4 day; how it was run: as §2
[15] = Drug concentration in BALB/c mouse plasma at 50 mg/kg, po measured upto 24 hrs by LC-MS/MS analysis; type: ADME, organism-based; how it was run: as §1
[16] = Toxicity in C57BL/6 mouse assessed as decrease in body weight gain at 100 mg/kg, po measured after 4 days; type: organism-based; conditions: in vivo, 96 h, time 4 day; how it was run: as §2
[17] = AUClast in BALB/c mouse plasma at 10 mg/kg, ip measured upto 24 hrs by LC-MS/MS analysis; type: ADME, organism-based; conditions: in vivo; how it was run: as §1
[18] = Cmax in BALB/c mouse brain at 50 mg/kg, po measured upto 24 hrs by LC-MS/MS analysis; type: ADME, organism-based; conditions: in vivo; how it was run: as §1
[19] = Tmax in BALB/c mouse plasma at 10 mg/kg, ip measured upto 24 hrs by LC-MS/MS analysis; type: ADME, organism-based; conditions: in vivo; how it was run: as §1
[20] = Cmax in BALB/c mouse plasma at 50 mg/kg, po measured upto 24 hrs by LC-MS/MS analysis; type: ADME, organism-based; conditions: in vivo; how it was run: as §1
[21] = Tmax in BALB/c mouse brain at 50 mg/kg, po measured upto 24 hrs by LC-MS/MS analysis; type: ADME, organism-based; conditions: in vivo; how it was run: as §1
[22] = Tmax in BALB/c mouse plasma at 50 mg/kg, po measured upto 24 hrs by LC-MS/MS analysis; type: ADME, organism-based; conditions: in vivo; how it was run: as §1
[23] = Tmax in BALB/c mouse brain at 10 mg/kg, ip measured upto 24 hrs by LC-MS/MS analysis; type: ADME, organism-based; conditions: in vivo; how it was run: as §1
[24] = tested on: Ebolavirus; assay: Antiviral activity against EBOV Zaire Kikwit infected in Huh-7 cells incubated for 48 to 72 hrs; type: functional, organism-based; conditions: Orthoebolavirus
[25] = Selectivity index, ratio of CC50 for african green monkey Vero E6 cells to EC50 for EBOV infected in Vero E6 cells; type: toxicity, cell-based; conditions: read-out: Ratio CC50/EC50
[26] = Cytotoxicity against african green monkey Vero E6 cells; type: toxicity, cell-based, Vero C1008; conditions: chlorocebus sabaeus
[27] = tested on: Ebolavirus; assay: Antiviral activity against EBOV-GP pseudotyped virus infected in Vero E6 cells preincubated with cells for 1 hr followed by viral addition and measured after 24 hrs by Steady-Glo microplate luminometer analysis; type: functional, organism-based; conditions: Orthoebolavirus, Vero C1008
How it was run: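 VeroE6 cells (2 × 10⁴/well) were treated with compound at 10 nM–10 μM for 1 h at 37 °C, then infected with 5000 TCID of EBOV Mayinga GP-pseudotyped rVSVΔG-luciferase. Luciferase was read by Steady-Glo after 24 h.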

`CCC(CC)COC(=O)[C@H](C)N[P@](=O)(OC[C@H]1O[C@@](C#N)(c2ccc3c(N)ncnn23)[C@H](O)[C@@H]1O)Oc1ccccc1` gave an EC50 [1] of 0.14 µM.
`Nc1ncnc2c([C@@H]3N[C@H](CO)[C@@H](O)[C@H]3O)c[nH]c12` showed an EC50 [2] of 11.8 µM.
Work on `CN(C)CCOc1ccc(/C(=C(/CCCl)c2ccccc2)c2ccccc2)cc1` [TOREMIFENE] yielded an IC50 [3] of 0.162 µM.
Work on `O=C(Nc1ccccc1)c1ccc(-c2cccc(OC3CCNCC3)c2)s1` yielded a selectivity ratio [4] of 113 and a selectivity ratio [5] of 4.7.
In the case of `O=C(Nc1ccccc1)c1ccc(-c2ccc(OC3CCNCC3)cc2)s1`, the AUClast [6] is reported as 8.61024 µg·h/mL, the Activity [7] is reported as “Toxic” and the concentration at 24 h [8] is reported as 2.74 µM. The Activity [9] was “Non-Toxic”, the concentration at 24 h [10] was 14.8 µM and the AUClast [11] was 97.08613 µg·h/mL. For the same molecule, the AUClast [12] was 25.42934 µg·h/mL, the concentration at 24 h [13] was 4.43 µM and the Activity [14] was “Toxic”. The concentration at 24 h [15] was 2.04 µM, the Activity [16] was “Toxic” and the AUClast [17] was 2.97311 µg·h/mL.
`O=C(Nc1ccccc1)c1ccc(-c2ccccc2OC2CCNCC2)s1` gave an AUClast [6] of 0.54178 µg·h/mL, a concentration at 24 h [8] of 0.32 µM and a Cmax [18] of 0.3167 µg/mL. For the same molecule, the concentration at 24 h [10] was 0.81 µM, the AUClast [11] was 3.34142 µg·h/mL and the AUClast [12] was 0.60009 µg·h/mL. The concentration at 24 h [13] was 0.33 µM, the Tmax [19] was 0.25 h and the Cmax [20] was 0.11231 µg/mL. The concentration at 24 h [15] was 0.29 µM, the Tmax [21] was 6 h and the Tmax [22] was 1 h. The AUClast [17] was 0.27174 µg·h/mL and the Tmax [23] was 2 h.
Work on `CC(C)C(=O)OC[C@H]1O[C@@](C#N)(c2ccc3c(N)ncnn23)[C@H](O)[C@@H]1O` [OBELDESIVIR] yielded an EC50 [24] of 4.16 µM.
`NC(=O)c1nc(F)c[nH]c1=O` showed a selectivity ratio [25] of 14.9 and a CC50 [26] of over 1000 µM.
`O=C(NCCc1ccccc1)c1ccc(-c2cccc(OC3CCNCC3)c2)s1` gave an EC50 [27] of 5.3 µM.
